Laboratory results: PubChem BioAssay
Records with an inconclusive call do not appear.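 How the source made its calls, unless noted: active means cell viability at or below a set limit in both duplicate runs, the limit being the all-compound median minus 4 SD (cut at about 23% in these data, passing the limit was not always enough); inconclusive means no clear call, values can overlap the other calls; inactive means the rest.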

Legend:
[1] = OD615 S. cerevisiae growth inhibition, permissive medium, pilot counter-assay, permissive growth control for S. cerevisiae lifespan shortening project (AID 705;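 active means growth inhibition above 25% in both replicates, a cutoff set 3 SD above the mean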); settings: OD615, 24 h, at 10 µM, hits give high values
Outline: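 System: Engineered DeaD yeast | Buffer or medium: SC raffinose/galactose permissive medium | Doses: 10 µM single dose, 0.25% DMSO | Times: 24 h exposure, 30 °C | Measured by: OD615 turbidity read | Read-out: Yeast growth inhibition indicated by reduced 24 h OD615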

[2] = Restrictive medium S. cerevisiae growth inhibition, OD615, pilot screen of yeast lifespan reduction project, restrictive growth control (AID 706;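 active means growth inhibition above a set limit, 3 SD over mean compound inhibition, in both replicates, cut at about 43% in these data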;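 further: modified DeaD lifespan yeast strain shifted to restrictive glucose medium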); settings: OD615, 48 h, at 10 µM, hits give high values
Outline: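 Assay system: engineered S. cerevisiae DeaD strain; Buffer or medium: CSMM-D glucose medium; Dosing: 10 µM compound, 0.25% DMSO; Times: cell pre-growth 4 h, compound exposure 48 h, 30 °C; Detection: absorbance (optical density) measured at 615 nm.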

[3] = viability gain of MRP-1-high H69AR cells under doxorubicin, pilot screen, MRP-1 activator project, CellTiter-Glo, duplicate (AID 807;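 active means viability increase at or above a cutoff of the median across tested compounds plus 3 SD, cut at about 8.5% in these data, passing the limit was not always enough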;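 further: compound pretreatment 18-22 h then 72 h combined with doxorubicin; 0% = doxorubicin alone and 100% = vehicle without doxorubicin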); settings: H69AR viability with doxorubicin, CellTiter-Glo luminescence; at 10 µM; hits give high values
[4] = growth suppression of beta-catenin knockout HCT116, pilot screen, human colon tumor cells (AID 823); settings: CellTiter-Glo, 60 h, at 10 µM, hits give low values;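 further: 0% = wells killed by 20 µM Hyamine and 100% = untreated DMSO cell wells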
[5] = growth suppression of PTEN-deleted HCT116, pilot screen, cell-based, HCT116 clonal line, CellTiter-Glo (AID 824;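 active means viability at or below 27.92% in each of two runs, the all-compound median minus 4 SD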;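 further: 0% = 20 µM Hyamine control and 100% = vehicle cell control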); settings: 60 h, at 10 µM, hits give low values
[6] = inhibitors of the yeast RAM network, pilot screen, dse1pr::URA3 reporter, 5-FOA selection (AID 869;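 active means inhibition over a set limit, the all-compound mean plus 3 SD, in both replicate runs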;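 further: 0% = DMSO wells with no growth and 100% = 10 µM 1-NA-PP1 with full growth; RAM network block rescues cells from 5-FOA so hits raise OD615 growth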); settings: S. cerevisiae dse1pr::URA3 5-FOA growth, OD615, 2 d; at 10 µM; hits give high values; strain carries analog-sensitive mutant Cbk1 kinase
[7] = RAM signaling pathway blockade in yeast – S. cerevisiae, Pdr1DBD-CYC8 efflux-inhibited sensitized strain, primary screen (AID 1298;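 active means RAM network inhibition above 8.4% in each of two replicates, 3 SD over the compound average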;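 further: 0% = DMSO untreated cells without growth and 100% = 10 µM 1-NA-PP1 full growth; higher means more yeast growth rescued from 5-FOA killing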); settings: S. cerevisiae cbk1-as DSE1-URA3 strain, 5-FOA growth OD615, 2 d; at 50 µM; hits give high values

Cc1cc(C)cc(N(CC(=O)NCC2CCCO2)S(=O)(=O)c2c(C)noc2C)c1 (configuration not stated)
inactive: growth inhibition [1] -12.5% | growth inhibition [2] -8.86% | viability increase [3] -1.25% | viability [4] 102% | viability [5] 90.5% | inhibition [6] 2.89% | RAM network inhibition [7] 1.84%

Cn1c(=NC(=O)C2CC2)sc2cc(F)cc(F)c21
inactive: growth inhibition [1] -0.79% | growth inhibition [2] 8.89% | viability increase [3] -4.58% | viability [4] 91.3% | viability [5] 92.6% | inhibition [6] 1.81% | RAM network inhibition [7] 7.52%

O=C(NCCCN1CCOCC1)c1ccco1
inactive: growth inhibition [1] -9.93% | growth inhibition [2] -3.09% | viability increase [3] -0.94% | viability [4] 98.8% | viability [5] 96.2% | inhibition [6] 0.23% | RAM network inhibition [7] 2.27%

COc1cccc(CNC(=O)c2cc3ccccn3n2)c1
inactive: growth inhibition [1] -1.27% | growth inhibition [2] -6.35% | viability increase [3] -2.27% | viability [4] 106% | viability [5] 96.8% | inhibition [6] 1.33% | RAM network inhibition [7] -0.11%

Cc1ccc(S(=O)(=O)N(CC(O)CN2CCCCC2)c2ccccc2)cc1 (configuration not stated)
inactive: growth inhibition [1] 0.475% | growth inhibition [2] 0.56% | viability increase [3] -2.49% | viability [4] 71.6% | viability [5] 96.6% | inhibition [6] 2.97% | RAM network inhibition [7] 3.38%

COc1cccc(-n2c(Cc3cc(=O)[nH]c(=O)[nH]3)nnc2SC(C)C)c1
inactive: growth inhibition [1] -12.3% | growth inhibition [2] 8.2% | viability increase [3] -0.34% | viability [4] 103% | viability [5] 100% | inhibition [6] 1.71% | RAM network inhibition [7] 3.35%

Cc1cc(C)n2nc3nc4c(cc3c2n1)CCCC4
inactive: growth inhibition [1] -8.72% | growth inhibition [2] -14.6% | viability increase [3] -4.42% | viability [4] 88.2% | viability [5] 82.7% | inhibition [6] 4.34% | RAM network inhibition [7] 3.01%

O=C(Nc1nc2ccc(Cl)cc2s1)c1ccc(Br)o1
inactive: growth inhibition [1] -6.29% | growth inhibition [2] -6.11% | viability increase [3] -2.25% | viability [4] 82.3% | viability [5] 82.7% | inhibition [6] 2.08% | RAM network inhibition [7] 5.17%

Cc1nc(Sc2nnnn2-c2ccccc2)c(C#N)c(C)c1C
inactive: growth inhibition [1] -13.8% | growth inhibition [2] -9.12% | viability increase [3] -2.52% | viability [4] 108% | viability [5] 97% | inhibition [6] 2.97% | RAM network inhibition [7] 9.98%

CC(C)(C)c1ccc(S(=O)(=O)N2CCN(CCC#N)CC2)cc1
inactive: growth inhibition [1] -8.29% | growth inhibition [2] -2.35% | viability increase [3] -2.4% | viability [4] 100% | viability [5] 96.3% | inhibition [6] 0.88% | RAM network inhibition [7] 4.27%

CCOC(=O)N1CCC(N2CC34C=CC(O3)C(C(=O)Nc3ccc(C)cc3)C4C2=O)CC1 (configuration not stated)
inactive: growth inhibition [1] -0.385% | growth inhibition [2] -0.16% | viability increase [3] 1.43% | viability [4] 100% | viability [5] 102% | inhibition [6] 1.33% | RAM network inhibition [7] 2.54%

CC1(C)CC(=O)C2(CC3=C(CC(C)(C)CC3=O)O2)C(=O)C1
inactive: growth inhibition [1] -4.3% | growth inhibition [2] 0.72% | viability increase [3] 0.2% | viability [4] 94.7% | viability [5] 97.1% | inhibition [6] 1.96% | RAM network inhibition [7] 1.77%

CCN=C(Nc1ccc2c(c1)OCO2)SC1CC(=O)N(c2ccccc2F)C1=O (configuration not stated)
inactive: growth inhibition [1] -4.17% | growth inhibition [2] -8.21% | viability increase [3] -1.9% | viability [4] 97% | viability [5] 95.9% | inhibition [6] 3.15% | RAM network inhibition [7] 10.8%

Cc1cc(NC(=O)CSc2c3c(nc4ccccc24)CCC3)no1
inactive: growth inhibition [1] -4.17% | growth inhibition [2] 5.52% | viability increase [3] -6.01% | viability [4] 78.1% | viability [5] 74.6% | inhibition [6] 2.21% | RAM network inhibition [7] 2.01%

O=C(CCCCC(=O)N1CCN(c2ccccc2)CC1)N1CCN(c2ccccc2)CC1
inactive: growth inhibition [1] -2.23% | growth inhibition [2] 8.9% | viability increase [3] 0.82% | viability [4] 94.6% | viability [5] 86% | inhibition [6] 1.74% | RAM network inhibition [7] -0.46%

NS(=O)(=O)c1ccc(CCNC2CC(=O)N(CCc3ccccc3)C2=O)cc1 (configuration not stated)
inactive: growth inhibition [1] -14.1% | growth inhibition [2] -16% | viability increase [3] 1.79% | viability [4] 98% | viability [5] 99.9% | inhibition [6] 0.24% | RAM network inhibition [7] 1.42%

CCCN(CCC)C(=O)CCS(=O)(=O)c1cccc2nsnc12
inactive: growth inhibition [1] -9.5% | growth inhibition [2] -18.6% | viability increase [3] -1.95% | viability [4] 96.3% | viability [5] 98.2% | inhibition [6] 1.15% | RAM network inhibition [7] 2.25%

Cc1ccc(OCCSc2cc(C)nc(N)n2)cc1
inactive: growth inhibition [1] -3.51% | growth inhibition [2] -3.22% | viability increase [3] 0.4% | viability [4] 95.6% | viability [5] 96% | inhibition [6] 1.12% | RAM network inhibition [7] 0.05%

O=C1O/C(=C\C(=O)N2CCOCC2)c2ccccc21
inactive: growth inhibition [1] -2.53% | growth inhibition [2] 2.46% | viability increase [3] -1.56% | viability [4] 94.5% | viability [5] 99.2% | inhibition [6] 2.46% | RAM network inhibition [7] 4.69%

CCCCSCc1[nH]c(=O)[nH]c1C(=O)CCCCC(=O)OCC
inactive: growth inhibition [1] -12.8% | growth inhibition [2] -1.29% | viability increase [3] -3.65% | viability [4] 99.4% | viability [5] 100% | inhibition [6] 0.975% | RAM network inhibition [7] 2.54%

Cc1noc(NS(=O)(=O)c2ccc(NC(=O)CSc3ncccn3)cc2)c1C
inactive: growth inhibition [1] -3.47% | growth inhibition [2] -2.18% | viability increase [3] -0.58% | viability [4] 109% | viability [5] 95.2% | inhibition [6] 0.615% | RAM network inhibition [7] 1.94%

CS(=O)(=O)c1ccc(N)cc1
inactive: growth inhibition [1] -13.1% | growth inhibition [2] -8.62% | viability increase [3] -2.37% | viability [4] 103% | viability [5] 88.9% | inhibition [6] 2.72% | RAM network inhibition [7] 1.16%

O=C(c1nnc(Cc2ccc(Cl)cc2)o1)N1CCc2ccccc2C1
inactive: growth inhibition [1] -7.83% | growth inhibition [2] 7.34% | viability increase [3] 3.24% | viability [4] 103% | viability [5] 107% | inhibition [6] 0.135% | RAM network inhibition [7] 4.39%

CCn1cc(C(=O)NCC2CCCO2)c2cc(OC)c(OC)cc2c1=O (configuration not stated)
inactive: growth inhibition [1] -8.12% | growth inhibition [2] -20.1% | viability increase [3] -1.89% | viability [4] 95.4% | viability [5] 101% | inhibition [6] 0.955% | RAM network inhibition [7] 1.29%

Fc1ccc(CN2CCCCCCC2)cc1F
inactive: growth inhibition [1] -3.83% | growth inhibition [2] -9.1% | viability increase [3] -3.13% | viability [4] 92.2% | viability [5] 95.7% | inhibition [6] -0.325% | RAM network inhibition [7] 0.52%

COc1ccccc1OCC(=O)N(Cc1nc(-c2ccc(Cl)cc2)no1)C(C)C
inactive: growth inhibition [1] -16.3% | growth inhibition [2] -10.6% | viability increase [3] 2.37% | viability [4] 84.7% | viability [5] 82.5% | inhibition [6] 1.4% | RAM network inhibition [7] 6.52%

COC(=O)CCC(=O)Nc1ccc(Br)cc1
inactive: growth inhibition [1] 8.2% | growth inhibition [2] 0.895% | viability increase [3] -1.52% | viability [4] 101% | viability [5] 95.4% | inhibition [6] 1.16% | RAM network inhibition [7] 6.37%

Cc1cccc(N2CC(c3nc4ccccc4n3C)CC2=O)c1C (configuration not stated)
inactive: growth inhibition [1] -8.87% | growth inhibition [2] 3.04% | viability increase [3] -3.04% | viability [4] 104% | viability [5] 95.2% | inhibition [6] 1.46% | RAM network inhibition [7] 3.58%

Cc1ccc2c(c1)c(C)c(C)n2CC(O)CN1CCCCC1C (configuration not stated)
inactive: growth inhibition [1] -9.72% | growth inhibition [2] -9.14% | viability increase [3] -4.02% | viability [4] 72.2% | viability [5] 79.6% | inhibition [6] 0.91% | RAM network inhibition [7] 2.28%

CN1C(=O)CS(=O)c2ccc(C(=O)NCCC3=CCCCC3)cc21 (configuration not stated)
inactive: growth inhibition [1] 0.135% | growth inhibition [2] 0.3% | viability increase [3] -2.35% | viability [4] 81.3% | viability [5] 85% | inhibition [6] 0.265% | RAM network inhibition [7] 2.98%

Cc1cc(C)n2nc(S(=O)(=O)N(CC(C)C)CC(C)C)nc2n1
inactive: growth inhibition [1] 3.3% | growth inhibition [2] 3.41% | viability increase [3] -1.13% | viability [4] 104% | viability [5] 94.2% | inhibition [6] 1.08% | RAM network inhibition [7] 0.22%

O=C1CC(c2ccc(S(=O)(=O)NCc3ccccc3)cc2)CN1 (configuration not stated)
inactive: growth inhibition [1] -7.82% | growth inhibition [2] -21% | viability increase [3] -2.13% | viability [4] 101% | viability [5] 87.9% | inhibition [6] 1.56% | RAM network inhibition [7] 1.23%

COc1ccc(OC)c2sc(NC(=O)C3COc4ccccc4O3)nc12 (configuration not stated)
inactive: growth inhibition [1] -19.7% | growth inhibition [2] -10.6% | viability increase [3] -3.63% | viability [4] 101% | viability [5] 95.6% | inhibition [6] -0.125% | RAM network inhibition [7] 2.87%

CCCCCCn1c(SCCOC)nc2c1c(=O)[nH]c(=O)n2C
inactive: growth inhibition [1] -2.79% | growth inhibition [2] -3.65% | viability increase [3] -0.71% | viability [4] 90.2% | viability [5] 85% | inhibition [6] 1.88% | RAM network inhibition [7] 9.09%

COc1ccccc1NC(=O)CSc1nnc(-c2ccco2)n1Cc1ccco1
inactive: growth inhibition [1] 1.41% | growth inhibition [2] 1.92% | viability increase [3] -3.34% | viability [4] 92.8% | viability [5] 90.5% | inhibition [6] 1.39% | RAM network inhibition [7] 1%

CN1CCN(c2cc(=O)n(-c3ccc(Cl)cc3)c(=O)[nH]2)CC1
inactive: growth inhibition [1] -1.55% | growth inhibition [2] -1.23% | viability increase [3] 0.27% | viability [4] 108% | viability [5] 102% | inhibition [6] 0.42% | RAM network inhibition [7] 2.42%
